Measurements reported in ChEMBL document CHEMBL5678798 (Clin Cancer Res, 2009).
The source made the active and inactive calls. The rule behind the calls is not given here.

Columns and labels:
MHH-ES-1 = test: Antiproliferative activity against human MHH-ES-1 cells assessed as reduction in cell viability after 72 hrs by CellTiter-Glo assay; format: functional, cell-based; details: MHH-ES-1, 72 h
Method in brief: (§1)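 Cells seeded in 96-well plates, left overnight at 37°C, then exposed to a range of test concentrations for 72 h. Viability read by CellTiter-Glo luminescence; IC50 from four-parameter curve fit. Lines kept at 37°C, 5% CO2, in recommended growth medium.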

HT-29 = test: Antiproliferative activity against human HT-29 cells assessed as reduction in cell viability after 72 hrs by CellTiter-Glo assay; format: functional, cell-based; details: HT-29, 72 h; method in brief: as §1
MCF7 [1] = test: Antiproliferative activity against human MCF7 cells assessed as reduction in cell viability after 72 hrs by CellTiter-Glo assay; format: functional, cell-based; details: MCF7, 72 h; method in brief: as §1
[2] = Antiproliferative activity against human L-82 cells assessed as reduction in cell viability after 72 hrs by CellTiter-Glo assay; format: functional, cell-based; details: L-82, 72 h; method in brief: as §1
A549 = test: Antiproliferative activity against human A549 cells assessed as reduction in cell viability after 72 hrs by CellTiter-Glo assay; format: functional, cell-based; details: A549, 72 h; method in brief: as §1
HeLa = test: Antiproliferative activity against human HeLa cells assessed as reduction in cell viability after 72 hrs by CellTiter-Glo assay; format: functional, cell-based; method in brief: as §1
[3] = Cytotoxicity against HFF cells assessed as reduction in cell viability after 72 hrs by CellTiter-Glo assay; format: toxicity, cell-based; details: human; method in brief: as §1
MCF7 [4] = test: Induction of cell cycle arrest in human MCF7 cells assessed as increase in cells accumulation at G1 phase at 0.03 to 10 uM incubated for 24 to 48 hrs by propidium iodide staining based flow cytometric analysis; format: functional; details: dose 0.03-10 µM, time lower 24.0 hrs, time upper […]
Method in brief: (§2)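 COLO 205, MCF-7 or NCI-H929 cells seeded in 96-well plates overnight at 37°C, then exposed to DMSO or increasing compound concentrations for 24 or 48 h. Fixed and stained with propidium iodide (Vindelov method), then analysed by flow cytometry for sub-G1, G1, S and G2-M fractions. Experiment repeated twice.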

MCF7 [5] = test: Induction of cell cycle arrest in human MCF7 cells assessed as decrease in cells accumulation at S phase at 0.03 to 10 uM incubated for 24 to 48 hrs by propidium iodide staining based flow cytometric analysis; format: functional; details: dose 0.03-10 µM, time lower 24.0 hrs, time upper […]; method in brief: as §2
NCI-H929 [6] = test: Induction of cell cycle arrest in human NCI-H929 cells assessed as decrease in cells accumulation at G2/M phase at 0.03 to 10 uM incubated for 24 to 48 hrs by propidium iodide staining based flow cytometric analysis; format: functional; details: dose 0.03-10 µM, time lower 24.0 hrs, time upper […]; method in brief: as §2
NCI-H929 [7] = test: Induction of cell cycle arrest in human NCI-H929 cells assessed as effect on sub-2N-DNA content at 0.03 to 10 uM incubated for 24 to 48 hrs by propidium iodide staining based flow cytometric analysis; format: functional; details: dose 0.03-10 µM, time lower 24.0 hrs, time upper […]; method in brief: as §2
[8] = biological target: Calcium/calmodulin-dependent protein kinase kinase 2 (Homo sapiens, UniProt Q96RR4); test: Inhibition of CAMKK2 (unknown origin)
[9] = Inhibition of p70S6K (unknown origin); set-up: species or system Homo sapiens
[10] = biological target: Serine/threonine-protein kinase PAK 1 (Homo sapiens, UniProt Q13153); test: Inhibition of PAK1 (unknown origin)
[11] = biological target: Serine/threonine-protein kinase BRSK1 (Homo sapiens) (UniProt Q8TDC3); test: Inhibition of N-terminal 6His-tagged recombinant human BrSK1 (2 to end residues) expressed in baculovirus infected Sf21 cells at 0.3 uM by filter binding assay relative to control
Method in brief: (§3)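 KinaseProfiler panel of 233 kinases: radiometric filter-binding activity assays with compound at 0.3 or 3 µmol/L. Read-out is percent inhibition.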

[12] = biological target: Vascular endothelial growth factor receptor 1 (Homo sapiens) (UniProt P17948); test: Inhibition of N-terminal GST-tagged recombinant human Flt1 (783 to end residues) expressed in baculovirus infected Sf21 cells at 0.3 uM by filter binding assay relative to control
Method in brief: (§4)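 Outsourced single-concentration screen in a commercial panel of 233 protein kinases, run as radiometric filter-binding activity assays. Test agent was tested at 0.3 or 3 µmol/L, as given in each line, from a 10 mmol/L DMSO stock. Activity is expressed as percent inhibition relative to control.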

[13] = biological target: Serine/threonine-protein kinase Nek3 (Homo sapiens) (UniProt P51956); test: Inhibition of N-terminal 6His-tagged recombinant full length human NEK3 expressed in baculovirus infected Sf21 cells at 0.3 uM by filter binding assay relative to control; method in brief: as §3
[14] = biological target: SRSF protein kinase 1 (Homo sapiens) (UniProt Q96SB4); test: Inhibition of N-terminal GST-tagged recombinant human SRPK1 expressed in Escherichia coli at 0.3 uM by filter binding assay relative to control; method in brief: as §4
[15] = biological target: Activated CDC42 kinase 1 (Homo sapiens) (UniProt Q07912); test: Inhibition of N-terminal GST-tagged recombinant human ACK1 (1 to 389 residues) expressed in baculovirus infected Sf21 cells at 3 uM by filter binding assay relative to control; method in brief: as §4
[16] = biological target: Activin receptor type-1B (Homo sapiens) (UniProt P36896); test: Inhibition of N-terminal GST-tagged recombinant human ALK4 (150 to end residues) expressed in baculovirus infected Sf21 cells at 3 uM by filter binding assay relative to control; method in brief: as §4
Homo sapiens = species: Homo sapiens; test: Inhibition of N-terminal GST-tagged recombinant human MAPK1 expressed in Escherichia coli at 3 uM by filter binding assay relative to control; method in brief: as §4
[17] = biological target: FKBP12A/mTOR (Homo sapiens) (UniProt P62942+P42345); test: Inhibition of human mTOR/FKBP12 at 3 uM by filter binding assay relative to control; format: protein-complex assay
[18] = biological target: Serine/threonine-protein kinase PAK 6 (Homo sapiens) (UniProt Q9NQU5); test: Inhibition of N-terminal His6-tagged recombinant human PAK6 (382 to end residues) expressed in Sf21 cells at 3 uM by filter binding assay relative to control
[19] = biological target: Protein kinase C iota type (Homo sapiens) (UniProt P41743); test: Inhibition of N-terminal His6-tagged recombinant full-length human PKCiota expressed in Sf21 cells at 3 uM by filter binding assay relative to control; method in brief: as §4
[20] = biological target: Death-associated protein kinase 3 (Homo sapiens) (UniProt O43293); test: Inhibition of N-terminal GST tagged recombinant human ZIPK (1 to 290 residues) expressed in Escherichia coli at 3 uM by filter binding assay relative to control; method in brief: as §4
Insulin receptor = Insulin receptor (Homo sapiens, UniProt P06213); test: Inhibition of N-terminal His6-tagged recombinant human IR (1005 to 1310 residues) expressed in baculovirus infected Sf21 cells by filter binding assay
[21] = biological target: Ribosomal protein S6 kinase alpha-4 (Homo sapiens, UniProt O75676); test: Inhibition of N-terminal His6-tagged recombinant human MSK2 (2 to end residues) expressed in baculovirus infected Sf21 cells by filter binding assay
[22] = biological target: Insulin receptor (Mus musculus) (UniProt P15208); details: CD-1, dose 30.0 mg/kg, route po, time 4.0 hrs
[23] = biological target: Insulin receptor (Mus musculus) (UniProt P15208); details: CD-1, dose 30.0 mg/kg, route po, time 21.0 day

Sequence of Insulin receptor (Mus musculus) (P15208 28-748 limits assumed): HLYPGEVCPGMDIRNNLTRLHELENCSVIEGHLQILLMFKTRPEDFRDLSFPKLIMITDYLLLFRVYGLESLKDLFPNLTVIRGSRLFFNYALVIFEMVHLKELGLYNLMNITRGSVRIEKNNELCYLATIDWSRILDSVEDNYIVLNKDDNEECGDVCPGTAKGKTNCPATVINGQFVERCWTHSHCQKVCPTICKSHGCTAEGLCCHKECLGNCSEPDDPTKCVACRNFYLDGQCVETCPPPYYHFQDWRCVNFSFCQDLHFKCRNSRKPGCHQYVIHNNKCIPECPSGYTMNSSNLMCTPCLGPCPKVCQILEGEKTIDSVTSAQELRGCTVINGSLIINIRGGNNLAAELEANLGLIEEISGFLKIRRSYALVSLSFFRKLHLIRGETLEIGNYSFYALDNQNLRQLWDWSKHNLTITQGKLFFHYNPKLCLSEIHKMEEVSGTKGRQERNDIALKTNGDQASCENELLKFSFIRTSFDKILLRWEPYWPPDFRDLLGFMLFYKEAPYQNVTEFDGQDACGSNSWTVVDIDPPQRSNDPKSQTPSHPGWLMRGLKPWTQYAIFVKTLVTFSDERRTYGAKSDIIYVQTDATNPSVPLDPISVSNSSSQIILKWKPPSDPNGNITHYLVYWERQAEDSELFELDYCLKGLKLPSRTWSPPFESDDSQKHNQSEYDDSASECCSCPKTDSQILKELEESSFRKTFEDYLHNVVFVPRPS
Sequence of Insulin receptor (Mus musculus) (P15208 753-1372 limits assumed): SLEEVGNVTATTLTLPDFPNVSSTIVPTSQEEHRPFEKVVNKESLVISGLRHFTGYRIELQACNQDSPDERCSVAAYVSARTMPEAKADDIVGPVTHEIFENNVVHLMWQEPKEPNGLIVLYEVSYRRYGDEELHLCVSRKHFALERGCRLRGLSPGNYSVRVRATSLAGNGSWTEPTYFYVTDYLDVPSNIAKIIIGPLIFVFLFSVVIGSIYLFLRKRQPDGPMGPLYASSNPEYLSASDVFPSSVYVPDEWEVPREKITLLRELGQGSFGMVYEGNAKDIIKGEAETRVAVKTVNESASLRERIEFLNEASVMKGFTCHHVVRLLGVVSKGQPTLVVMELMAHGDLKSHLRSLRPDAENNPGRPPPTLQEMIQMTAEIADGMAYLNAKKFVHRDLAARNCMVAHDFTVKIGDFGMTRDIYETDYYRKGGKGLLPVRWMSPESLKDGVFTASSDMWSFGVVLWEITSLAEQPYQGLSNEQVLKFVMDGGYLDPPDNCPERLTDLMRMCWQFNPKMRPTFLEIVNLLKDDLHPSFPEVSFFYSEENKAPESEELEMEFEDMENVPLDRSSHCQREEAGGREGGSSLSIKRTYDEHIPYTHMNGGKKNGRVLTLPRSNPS
Sequence of SRSF protein kinase 1 (Homo sapiens) (Q96SB4 whole entry, the tested form may be a part): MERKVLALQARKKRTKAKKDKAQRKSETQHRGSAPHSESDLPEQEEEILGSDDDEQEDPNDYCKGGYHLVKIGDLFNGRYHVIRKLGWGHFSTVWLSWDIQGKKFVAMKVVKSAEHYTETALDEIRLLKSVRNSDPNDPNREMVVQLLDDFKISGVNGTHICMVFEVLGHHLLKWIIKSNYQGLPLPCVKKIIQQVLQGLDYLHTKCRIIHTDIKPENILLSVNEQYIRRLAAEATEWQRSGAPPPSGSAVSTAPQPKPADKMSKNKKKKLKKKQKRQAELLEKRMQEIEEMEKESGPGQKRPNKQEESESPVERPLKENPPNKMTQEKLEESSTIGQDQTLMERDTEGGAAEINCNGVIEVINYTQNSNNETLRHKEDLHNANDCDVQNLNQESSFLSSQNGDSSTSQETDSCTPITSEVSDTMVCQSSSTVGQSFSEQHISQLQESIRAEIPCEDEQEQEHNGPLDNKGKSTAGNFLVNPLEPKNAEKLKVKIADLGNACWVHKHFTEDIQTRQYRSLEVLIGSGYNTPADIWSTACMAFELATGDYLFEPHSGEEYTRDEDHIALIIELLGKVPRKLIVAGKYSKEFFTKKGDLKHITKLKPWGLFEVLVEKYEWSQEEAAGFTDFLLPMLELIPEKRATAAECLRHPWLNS
Sequence of FKBP12A/mTOR (Homo sapiens) (P62942 2-108 limits assumed, other chains not shown): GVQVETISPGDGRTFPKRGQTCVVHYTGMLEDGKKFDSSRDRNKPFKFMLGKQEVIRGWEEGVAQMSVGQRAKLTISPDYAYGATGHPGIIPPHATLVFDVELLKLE
Sequence of Serine/threonine-protein kinase PAK 6 (Homo sapiens) (Q9NQU5 whole entry, looked up): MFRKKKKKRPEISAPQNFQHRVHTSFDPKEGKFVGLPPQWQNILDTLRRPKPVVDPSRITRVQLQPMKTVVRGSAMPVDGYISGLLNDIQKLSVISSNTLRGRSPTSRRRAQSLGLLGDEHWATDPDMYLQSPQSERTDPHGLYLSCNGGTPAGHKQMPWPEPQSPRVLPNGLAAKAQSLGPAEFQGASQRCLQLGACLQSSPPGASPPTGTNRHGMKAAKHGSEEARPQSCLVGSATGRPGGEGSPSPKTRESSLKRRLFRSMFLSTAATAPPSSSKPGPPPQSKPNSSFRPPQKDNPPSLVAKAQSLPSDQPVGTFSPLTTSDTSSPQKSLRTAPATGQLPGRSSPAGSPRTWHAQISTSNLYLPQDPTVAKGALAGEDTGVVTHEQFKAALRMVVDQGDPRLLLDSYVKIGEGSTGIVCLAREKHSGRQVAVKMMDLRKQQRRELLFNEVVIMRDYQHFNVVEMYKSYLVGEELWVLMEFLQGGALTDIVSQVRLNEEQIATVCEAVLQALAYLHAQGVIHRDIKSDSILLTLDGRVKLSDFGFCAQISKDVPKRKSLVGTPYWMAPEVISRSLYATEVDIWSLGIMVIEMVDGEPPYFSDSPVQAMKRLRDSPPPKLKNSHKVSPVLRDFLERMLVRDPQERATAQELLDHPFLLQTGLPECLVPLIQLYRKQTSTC
Sequence of Death-associated protein kinase 3 (Homo sapiens) (O43293 whole entry, looked up, the tested form may be a part): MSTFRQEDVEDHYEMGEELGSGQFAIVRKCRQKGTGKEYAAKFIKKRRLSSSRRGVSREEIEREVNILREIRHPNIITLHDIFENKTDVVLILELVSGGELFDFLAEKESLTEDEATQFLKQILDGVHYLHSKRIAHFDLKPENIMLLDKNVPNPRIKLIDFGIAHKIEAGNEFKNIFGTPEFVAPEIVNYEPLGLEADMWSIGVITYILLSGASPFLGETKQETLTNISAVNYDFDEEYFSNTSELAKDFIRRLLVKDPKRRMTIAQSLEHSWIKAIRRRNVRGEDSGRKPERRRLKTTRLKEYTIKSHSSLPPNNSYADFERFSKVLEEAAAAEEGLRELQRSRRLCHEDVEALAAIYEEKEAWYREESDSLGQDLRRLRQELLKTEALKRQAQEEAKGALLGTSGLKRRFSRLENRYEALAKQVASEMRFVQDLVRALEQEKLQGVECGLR
Sequence of Ribosomal protein S6 kinase alpha-4 (O75676 whole entry): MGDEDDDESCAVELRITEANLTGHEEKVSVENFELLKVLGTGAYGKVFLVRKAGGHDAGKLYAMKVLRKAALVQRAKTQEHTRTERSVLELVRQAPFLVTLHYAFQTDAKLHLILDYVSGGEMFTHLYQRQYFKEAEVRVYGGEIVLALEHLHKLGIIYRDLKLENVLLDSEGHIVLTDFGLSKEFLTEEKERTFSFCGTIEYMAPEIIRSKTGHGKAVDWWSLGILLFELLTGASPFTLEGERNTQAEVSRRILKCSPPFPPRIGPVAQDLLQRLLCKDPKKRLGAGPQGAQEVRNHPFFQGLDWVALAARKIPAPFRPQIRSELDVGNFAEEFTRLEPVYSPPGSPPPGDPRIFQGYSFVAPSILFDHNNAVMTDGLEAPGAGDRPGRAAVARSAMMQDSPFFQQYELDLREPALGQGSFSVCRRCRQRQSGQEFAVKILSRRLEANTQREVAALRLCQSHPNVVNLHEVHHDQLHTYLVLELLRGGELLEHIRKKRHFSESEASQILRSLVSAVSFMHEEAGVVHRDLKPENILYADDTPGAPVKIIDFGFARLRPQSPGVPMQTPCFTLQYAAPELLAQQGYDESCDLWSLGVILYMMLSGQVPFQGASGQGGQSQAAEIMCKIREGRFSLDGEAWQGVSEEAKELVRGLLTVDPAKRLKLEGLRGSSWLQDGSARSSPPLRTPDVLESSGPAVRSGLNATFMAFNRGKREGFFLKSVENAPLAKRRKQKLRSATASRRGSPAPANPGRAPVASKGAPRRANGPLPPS
Sequence of Calcium/calmodulin-dependent protein kinase kinase 2 (Q96RR4 whole entry): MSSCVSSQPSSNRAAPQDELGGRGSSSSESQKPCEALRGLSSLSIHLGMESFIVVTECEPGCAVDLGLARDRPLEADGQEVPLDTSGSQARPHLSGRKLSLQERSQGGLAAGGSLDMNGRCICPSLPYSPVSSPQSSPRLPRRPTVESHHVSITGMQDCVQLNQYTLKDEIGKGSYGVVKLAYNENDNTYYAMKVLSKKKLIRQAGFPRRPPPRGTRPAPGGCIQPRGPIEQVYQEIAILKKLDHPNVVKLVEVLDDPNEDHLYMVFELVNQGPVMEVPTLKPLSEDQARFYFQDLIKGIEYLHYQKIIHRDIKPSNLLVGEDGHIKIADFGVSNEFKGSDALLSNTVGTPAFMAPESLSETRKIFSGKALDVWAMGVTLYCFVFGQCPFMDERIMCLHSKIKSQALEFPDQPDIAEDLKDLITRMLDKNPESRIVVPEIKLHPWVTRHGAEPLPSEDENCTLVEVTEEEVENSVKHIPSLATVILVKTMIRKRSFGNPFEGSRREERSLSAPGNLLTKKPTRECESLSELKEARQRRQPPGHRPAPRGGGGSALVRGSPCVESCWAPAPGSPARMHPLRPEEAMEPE

Compound: CCc1cc(Nc2nccc(-c3c(-c4ccc(OC)c(C(=O)Nc5c(F)cccc5F)c4)nc4ccccn34)n2)c(OC)cc1N1CCC(N2CCN(S(C)(=O)=O)CC2)CC1
- IC50 (MHH-ES-1): > 30 µM
- IC50 (HT-29): 0.104 µM
- IC50 (MCF7 [1]): 0.137 µM
- IC50 [2]: > 30 µM
- IC50 (A549): > 20 µM
- IC50 (HeLa): > 20 µM
- IC50 at 72 h [3]: > 20 µM
- Activity (MCF7 [4]): Active
- Activity (MCF7 [5]): Active
- Activity (NCI-H929 [6]): Active
- Activity (NCI-H929 [7]): inactive
- IC50 [8]: > 10 µM
- IC50 [9]: > 10 µM
- IC50 [10]: > 10 µM
- inhibition [11]: 0%
- inhibition [12]: 10%
- inhibition [13]: 1%
- inhibition [14]: 1%
- inhibition [15]: 34%
- inhibition [16]: -10%
- inhibition (Homo sapiens): -10%
- inhibition [17]: 4%
- inhibition [18]: 0%
- inhibition [19]: 0%
- inhibition [20]: 27%
- IC50 (Insulin receptor): 0.074 µM
- IC50 [21]: 3.64 µM
- inhibition [22]: inactive
- inhibition [23]: inactive
